Only some compounds are listed: those with a hit (about 5.8% of all), similar ones and a draw of the others.
T cruzi growth-1: T. cruzi intracellular proliferation inhibitors, primary screen, cell-based, beta-gal Tulahuen parasites, NIH3T3 host, luminescence; inhibition, % at 8.34 µM; 5.9% of 77,000 active; T. cruzi beta-gal in NIH3T3, GalScreen luminescence, 90 h;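 active = mean inhibition above about 93%, with at least 55% of replicates each passing it, limit read from the data, passing the limit was not always enough; inconclusive = only one of those two conditions holds; inactive = neither condition holds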
IDH1 R132H inh: inhibitors of IDH1 R132H reductase, primary screen, biochemical, plate reader, single point; Isocitrate dehydrogenase [NADP] cytoplasmic (Homo sapiens), O75874; diaphorase/resazurin fluorescence, 60 min; inhibition, % at 10 µM; 0.18% of 70,000 active; AID 624101, 2012; in the data active = inhibition above about 34%; inconclusive = no clear call, values can overlap the other calls; inactive = below about 11%
KDM4C inh: inhibitors of GASC-1 (KDM4C) histone demethylase, primary screen, biochemical, single concentration HTS. inhibition, % at 12.5 µM. GST-KDM4C 2-372, H3K9me3 peptide, LANCE TR-FRET. AID 720574, 2013. 0.15% of 96,000 active. Lysine-specific demethylase 4C (Homo sapiens), Q9H3R0;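 active = mean replicate inhibition above about 25%, with at least 55% of replicates also reaching it, limit read from the data, passing the limit was not always enough; inconclusive = only one of those two conditions met; inactive = neither condition met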
Target sequence (Q9H3R0 2-372 limits assumed): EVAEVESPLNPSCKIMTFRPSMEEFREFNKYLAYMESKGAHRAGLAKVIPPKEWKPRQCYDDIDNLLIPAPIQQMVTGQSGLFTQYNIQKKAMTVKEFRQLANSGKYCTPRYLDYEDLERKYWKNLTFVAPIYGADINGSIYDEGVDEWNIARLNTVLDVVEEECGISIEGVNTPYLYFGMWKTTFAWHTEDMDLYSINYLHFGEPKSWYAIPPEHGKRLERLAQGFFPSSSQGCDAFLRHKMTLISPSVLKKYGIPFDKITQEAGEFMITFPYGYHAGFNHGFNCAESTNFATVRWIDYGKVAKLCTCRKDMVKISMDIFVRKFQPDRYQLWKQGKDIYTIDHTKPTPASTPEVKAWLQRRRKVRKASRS
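Material: GST-tagged GASC-1 (JMJD2C) catalytic fragment, aa 2-372. Input: enzyme final amount 10 nM. Medium: HEPES buffer, pH 7.5, plus ascorbate. Reagent: H3K9me3 peptide substrate, Fe(II), 2-oxoglutarate. Doses: single dose. Times: reaction 30 min RT, detection step 1 h RT. Measured by: LANCE TR-FRET. Evaluation: Fall in 671/618 emission ratio as inhibition.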
Pf Dd2 inh: P. falciparum Dd2 growth inhibitors, primary screen, SYBR Green fluorescence, single dose replicates; 2.3% of 94,000 active; 72 h; stronger effect = lower value; activity change, % at 10 µM; in the data active = activity change below about -80%; inconclusive = no clear call, values can overlap the other calls
T cruzi growth-2: T. cruzi intracellular proliferation inhibitors, confirmation, cell-based, NIH3T3 host, beta-gal parasite, luminescence, cherry-pick; shares compounds with T cruzi growth-1; T. cruzi beta-gal in NIH3T3, GalScreen luminescence, 90 h; inhibition, % at 8.35 µM; 72% of 5,600 active; AID 651739, 2012;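 active = mean replicate inhibition above about 95% and at least 55% of replicates individually reaching it, limit read from the data; inconclusive = only one of the two criteria is met; inactive = neither criterion is met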
T cruzi growth-3: inhibitors of intracellular T. cruzi replication, confirmation, NIH3T3 host cells, beta-gal parasites, cherry-pick, set 2. shares compounds with T cruzi growth-1. T. cruzi beta-gal in NIH3T3, GalScreen luminescence, 90 h. inhibition, % at 2.09 µM. 21% of 5,600 active;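 active = mean inhibition above about 95%, with at least 55% of replicates also reaching it, limit read from the data; inconclusive = meets just one of the two conditions; inactive = meets neither condition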
3T3 cytotox: cytotoxicity in mouse NIH/3T3 fibroblasts, confirmation, cytotoxicity control for T. cruzi proliferation inhibitor project, cell-based, cherry-pick, single point. NIH/3T3 viability, CellTiter-Glo ATP luminescence, 90 h. 14% of 5,600 active. shares compounds with T cruzi growth-1. cytotoxicity (signal decrease), % at 8.35 µM. AID 651742, 2012;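 active = mean signal decrease across replicates above about 35% based on untreated-well scatter, with enough replicates individually passing, limit read from the data; inconclusive = no rule stated though some were filed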
NIH3T3 tox 2: NIH/3T3 fibroblast cytotoxicity, confirmation, cytotoxicity control, cell-based, cherry-pick, single point, set 2; shares compounds with T cruzi growth-1; NIH/3T3 viability, CellTiter-Glo ATP luminescence, 90 h; inhibition, % at 24.9 µM; 56% of 5,600 active; AID 651744, 2012;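 active = mean loss of cell viability signal at or above a set limit, and enough replicates individually reaching it; inconclusive = meets only the mean limit or only the replicate share; inactive = meets neither condition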
Numbers stand for hits; - = inactive; ? = inconclusive; . = no result given.

SMILES	T cruzi growth-1	IDH1 R132H inh	KDM4C inh	Pf Dd2 inh	T cruzi growth-2	T cruzi growth-3	3T3 cytotox	NIH3T3 tox 2
COc1cccc(-c2ccc([C@H]3[C@@H](CO)N4CCCCN(C(=O)Cc5ccncc5)C[C@H]34)cc2)c1	107.4	.	-	-	109.6	-	-	48.4
Cc1ccccc1-c1ccc([C@H]2[C@@H](CO)N3CCCCN(C(=O)Cc4ccccn4)C[C@@H]23)cc1	102.8	.	-	-	96.5	-	-	?
CC[C@H]1CN2CCc3cc(OC)c(OC)cc3[C@@H]2C[C@@H]1C[C@H]1NCCc2cc(O)c(OC)cc21	.	-	.	.	.	.	.	.
COC1CC(O[C@H]2CC[C@@]3(C)C(CCC4C3CC[C@]3(C)C(C5=CC(=O)OC5)CCC43O)C2)OC(C)C1OC1OC(COC2OC(CO)C(O)C(O)C2O)C(O)C(O)C1O (some centres not stated)	.	-	.	.	.	.	.	.
CCC(C)[C@H]1C(=O)O[C@H](C(C)C)C(=O)N(C)[C@@H](C(C)C)C(=O)O[C@H](C(C)C)C(=O)N(C)[C@@H](C(C)C)C(=O)O[C@H](C(C)C)C(=O)N1C (some centres not stated)	.	-	.	.	.	.	.	.
CC1C/C=C/C2C3OC3(C)C(C)C3C(Cc4ccccc4)NC(=O)C23OC(=O)O/C=C/C(C)(O)C1=O (configuration not stated)	.	-	.	.	.	.	.	.
O=C(Cc1ccccn1)N1CCCCN2[C@H](CO)[C@@H](c3ccc(C#Cc4ccccc4)cc3)[C@H]2C1	105.6	.	-	-	96.9	-	40.8	105.5
O=C(Cc1ccccn1)N1CCCCN2[C@@H](CO)[C@H](c3ccc(-c4ccccc4)cc3)[C@@H]2C1	104.9	.	-	-	?	-	-	-
O=C1Nc2cc(Cl)c(Cl)cc2N2CCNCC12 (configuration not stated)	.	-	.	.	.	.	.	.
O=C(Cc1cccnc1)N1CCCCN2[C@H](CO)[C@@H](c3ccc(/C=C/c4ccccc4)cc3)[C@H]2C1	105.1	.	-	-	108.7	-	-	103.6
O=C(Cc1ccccn1)N1CCCCN2[C@H](CO)[C@@H](c3ccc(C#Cc4ccccc4)cc3)[C@@H]2C1	-	.	-	-	.	.	.	.
COc1cccc(-c2ccc([C@@H]3[C@@H](CO)N4CCCCN(C(=O)Cc5ccncc5)C[C@H]34)cc2)c1	114.3	.	-	-	101.9	-	-	38.2
COc1ccc(C#Cc2ccc([C@@H]3[C@H](CO)N4CCCCN(C(=O)Cc5cccnc5)C[C@@H]34)cc2)cc1	112.1	.	-	-	106.6	-	39.0	103.7
COc1cccc(-c2ccc([C@@H]3[C@H](CO)N4CCCCN(C(=O)Cc5ccncc5)C[C@@H]34)cc2)c1	?	.	-	-	-	-	-	35.4
C=CCN1CCC23c4c5ccc(O)c4OC2/C(=N\NC(=O)c2ccccc2)CCC3(O)C1C5 (configuration not stated)	.	-	.	.	.	.	.	.
OC[C@H]1Nc2ccc(C#Cc3cccnc3)cc2[C@H]2NCC[C@H]21	.	.	-	-88.4	.	.	.	.
CC[C@@H]1/C=C\C=C\C[C@H](C)[C@@H](O)[C@](C)(O)C(=O)[C@H](C)[C@@H](O)[C@H](C)C(=O)[C@H](C)[C@@H](O)[C@H](C)/C=C/C(=O)O[C@H]2[C@@H](C)[C@@H](CC1)O[C@@]1(CC[C@@H](C)[C@@H](C[C@H](C)O)O1)[C@@H]2C	.	-	.	.	.	.	.	.
Cc1ccccc1-c1ccc([C@@H]2[C@H]3CN(C(=O)Cc4ccccn4)CCCCN3[C@H]2CO)cc1	98.7	.	-	-	-	-	-	-
COc1ccc2c(c[n+](C)c3c4cc5c(cc4ccc23)OCO5)c1OC	.	100.6	.	.	.	.	.	.
Cc1ccc(OC(=O)N(C)C[C@@H]2OCc3ccccc3-c3c(n(C)c4ccccc34)C(=O)N([C@@H](C)CO)C[C@H]2C)cc1	.	.	-	-83.1	.	.	.	.
COc1cccc(-c2ccc([C@H]3[C@H](CO)N4CCCCN(C(=O)Cc5ccncc5)C[C@@H]34)cc2)c1	-	.	-	-	.	.	.	.
O=C(Cc1ccccn1)N1CCCCN2[C@H](CO)[C@H](c3ccc(C#Cc4ccccc4)cc3)[C@H]2C1	105.0	.	-	-	102.0	-	52.4	107.2
COc1ccc2c(c1OC)CN1CCc3cc4c(cc3C1C2)OCO4 (configuration not stated)	.	-	.	.	.	.	.	.
O=C(Cc1ccccn1)N1CCCCN2[C@H](CO)[C@H](c3ccc(-c4ccccc4)cc3)[C@@H]2C1	?	.	-	-	102.8	-	-	-
O=C(Cc1cccnc1)N1CCCCN2[C@H](CO)[C@H](c3ccc(/C=C/c4ccccc4)cc3)[C@H]2C1	-	.	-	-	.	.	.	.
SMILES	T cruzi growth-1	IDH1 R132H inh	KDM4C inh	Pf Dd2 inh	T cruzi growth-2	T cruzi growth-3	3T3 cytotox	NIH3T3 tox 2
O=C(Cc1ccccn1)N1CCCCN2[C@H](CO)[C@@H](c3ccc(-c4ccccc4)cc3)[C@H]2C1	-	.	-	-	.	.	.	.
O=C(Cc1ccccn1)N1CCCCN2[C@@H](CO)[C@H](c3ccc(C#Cc4ccccc4)cc3)[C@@H]2C1	114.3	.	-	-	109.3	-	38.8	105.3
COc1cccc(-c2ccc([C@H]3[C@@H](CO)N4CCCCN(C(=O)Cc5ccncc5)C[C@@H]34)cc2)c1	110.8	.	-	-	110.4	-	-	-
COc1ccc(C#Cc2ccc([C@@H]3[C@@H](CO)N4CCCCN(C(=O)Cc5cccnc5)C[C@H]34)cc2)cc1	100.2	.	-	-	106.2	-	-	105.1
COc1cccc(-c2ccc([C@@H]3[C@@H](CO)N4CCCCN(C(=O)Cc5ccncc5)C[C@@H]34)cc2)c1	-	.	-	-	.	.	.	.
CC(C)=CCCN1CCC(NC(=O)[C@](O)(c2ccccc2)C2CCCC2)CC1	.	-	.	.	.	.	.	.
Cc1ccccc1-c1ccc([C@H]2[C@H]3CN(C(=O)Cc4ccccn4)CCCCN3[C@H]2CO)cc1	?	.	-	-	-	-	-	-
CCN1C[C@]2(COC)CC[C@H](O)[C@]34C1[C@H](C[C@H]23)[C@@]1(O)C[C@H](OC)[C@H]2C[C@@H]4[C@@H]1[C@H]2OC(C)=O	.	-	.	.	.	.	.	.
O=C(CCl)c1cc(Br)c(Br)s1	.	-	.	.	.	.	.	.

Screens deposited in PubChem BioAssay by Broad Institute.
